Kir21 block – Kir2.1 (mouse) channel inhibition; B-score at 10 µM; P35561; HEK293-Kir2.1, FluxOR thallium flux fluorescence; active compounds read low; 310,000 compounds, 0.85% hits;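 active = fluorescence ratio B-score at or below minus 3 SD of library scores, with starting-brightness B-score within 2 SD, cut at about -4.2 in these data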;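 note: channel flux triggered by added potassium and thallium sulfate stimulus; B-score of peak minus minimum fluorescence over baseline after thallium stimulus; more negative B-score means stronger Kir2.1 block with less thallium influx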
KCNK9 inh – blocks the human KCNK9 two-pore domain potassium channel | B-score at 10 µM | Q9NPC2 | 310,000 compounds, 1.2% hits | HEK293 KCNK9, FluxOR thallium flux fluorescence; active compounds read low;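 active = ratio B-score over 3 SD below the library mean, with starting fluorescence within 5 SD of its mean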;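 note: negative B-score means less thallium flux so channel inhibition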
KCNQ1 act – potentiates or activates the human KCNQ1 potassium channel. P51787. CHO-K1 KCNQ1, thallium flux FluxOR fluorescence; active compounds read high. B-score at 10 µM. 310,000 compounds, 0.35% hits. AID 2648;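 active = fluorescence ratio B-score, a plate-corrected score, at least three library SD, with initial intensity B-score within 5 SD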
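Assay system: CHO-K1 cells stably expressing KCNQ1; Medium: assay buffer with matched DMSO; Also added: K+/Tl+ depolarizing stimulus; Dosing: single dose; Timing: dye 90 min, compound 20 min, room temperature; Measured by: kinetic FluxOR thallium fluorescence, 10-s 1-Hz baseline, 110-s post-stimulus read; Read-out: peak-minus-minimum fluorescence over initial fluorescence, negative-control normalized, B-scored.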
KCNK3 block – human KCNK3 channel inhibition, primary screen; 340,000 compounds, 0.84% hits; O14649; AID 602410; B-score at 10 µM; CHO-KCNK3 thallium flux, FluxOR fluorescence; active compounds read low;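 active = B-score under library mean minus 4 SD, starting fluorescence ratio at most library mean plus 5 SD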;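 note: more negative B-score means stronger inhibition of thallium flux through KCNK3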
hERG rescue – hERG (human) protection from proarrhythmic block. activation (rescue from dofetilide block), less the hit threshold, % at 10 µM. Q12809. 310,000 compounds, 0.51% hits. CHO-hERG, FluxOR thallium flux, dofetilide IC70 present;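 active = activation above the mean of controls blocked by dofetilide plus 5 SD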;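 note: thallium influx through hERG after potassium depolarization seen as dye fluorescence rise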
Target sequence (Q12809 whole entry, looked up): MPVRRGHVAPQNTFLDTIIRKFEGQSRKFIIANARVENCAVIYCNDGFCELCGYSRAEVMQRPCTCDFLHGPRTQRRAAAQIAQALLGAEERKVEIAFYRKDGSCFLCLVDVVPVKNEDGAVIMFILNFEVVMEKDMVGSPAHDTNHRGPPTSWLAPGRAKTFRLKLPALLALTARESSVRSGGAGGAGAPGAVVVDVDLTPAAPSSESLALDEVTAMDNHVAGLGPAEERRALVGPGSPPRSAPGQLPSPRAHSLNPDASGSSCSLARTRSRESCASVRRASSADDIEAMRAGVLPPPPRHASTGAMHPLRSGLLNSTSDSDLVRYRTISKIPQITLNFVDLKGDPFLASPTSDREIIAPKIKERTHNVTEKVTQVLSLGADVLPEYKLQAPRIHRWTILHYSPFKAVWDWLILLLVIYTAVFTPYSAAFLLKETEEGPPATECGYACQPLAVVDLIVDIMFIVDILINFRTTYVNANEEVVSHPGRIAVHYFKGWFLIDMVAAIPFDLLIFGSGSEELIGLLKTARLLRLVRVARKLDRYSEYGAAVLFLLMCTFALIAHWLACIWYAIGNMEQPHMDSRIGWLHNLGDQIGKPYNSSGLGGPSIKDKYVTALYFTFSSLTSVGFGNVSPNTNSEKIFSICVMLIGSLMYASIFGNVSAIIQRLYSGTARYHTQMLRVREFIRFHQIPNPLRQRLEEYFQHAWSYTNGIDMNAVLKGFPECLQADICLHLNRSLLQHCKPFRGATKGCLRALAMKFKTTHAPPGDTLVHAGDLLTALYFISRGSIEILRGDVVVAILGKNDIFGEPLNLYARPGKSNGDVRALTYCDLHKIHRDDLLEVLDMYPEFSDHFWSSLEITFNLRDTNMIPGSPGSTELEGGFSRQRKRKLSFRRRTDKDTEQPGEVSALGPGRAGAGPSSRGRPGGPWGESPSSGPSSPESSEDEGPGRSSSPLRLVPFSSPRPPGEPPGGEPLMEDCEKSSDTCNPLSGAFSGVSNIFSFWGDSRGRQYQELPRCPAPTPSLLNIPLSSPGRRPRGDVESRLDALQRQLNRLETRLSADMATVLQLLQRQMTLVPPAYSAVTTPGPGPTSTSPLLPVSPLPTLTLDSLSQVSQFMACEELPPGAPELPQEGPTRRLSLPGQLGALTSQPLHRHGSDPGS
KCNQ1 inh – human KCNQ1 channel inhibition. AID 2642. 310,000 compounds, 1.3% hits. B-score at 10 µM. P51787. CHO-K1 KCNQ1, FluxOR thallium flux fluorescence; active compounds read high;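 active = compounds whose thallium flux B-score, printed positive for inhibition, exceeds three library SD while starting fluorescence stays within three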;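 note: channel opened by potassium depolarization with thallium stimulus after 20 min compound exposure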
KCNK9 block conf – human KCNK9 inhibitor confirmation | shares compounds with KCNK9 inh | HEK293 KCNK9 cells, FluxOR thallium flux fluorescence | inhibition, % at 10 µM | 4,900 compounds, 43% hits | AID 492992;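 active = thallium signal inhibited by more than 5 SD of the compound-free buffer control wells, on both duplicate plates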;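 note: 0% = assay buffer control wells without compound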
Kir2-1 spec – mouse Kir2.1 off-target activity of KCNK9 modulators; inhibition, % at 10 µM; Kir2.1 cells, FluxOR thallium flux fluorescence; 4,900 compounds, 4% hits; shares compounds with KCNK9 inh;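 active = thallium signal drop more than 5 SD beyond the mean of the no-compound control wells, seen in both duplicate plates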;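 note: signal is fluorescence rise after thallium addition divided by baseline fluorescence; plate controls were assay buffer only for no effect and full block by chlorpromazine control for full effect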
KCNK9 uninduced – second check of KCNK9 modulator effects in non-induced HEK293 cells; shares compounds with KCNK9 inh; FluxOR thallium flux; inhibition, % at 10 µM; 4,900 compounds, 40% hits; AID 492997;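 active = thallium signal drop beyond 5 SD of the untreated control mean, on both duplicate plates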;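 note: plate controls were buffer only IC0 wells for no effect and SID17386958 at its maximal inhibitory level for full effect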
* marks the source's active call; other numbers are inactive results; i = inactive; nt = no result shown. A selection: hits, their analogues and other compounds. The true share with any hit is near 3.7%.

SMILES	Kir21 block	KCNK9 inh	KCNQ1 act	KCNK3 block	hERG rescue	KCNQ1 inh	KCNK9 block conf	Kir2-1 spec	KCNK9 uninduced
Cc1ccccc1N1CCN(C2CCCN(C(=O)c3ccc(Cl)s3)C2)CC1 (centres undefined)	0.01	i	i	i	-11	i	i	i	i
CCOc1ccc2c(c1)-c1c(ssc1=S)C(C)(C)N2C(=O)CSC1=NCCS1	1.4	-13*	i	i	-17	i	70%*	i	34%*
O=C(N/N=C/c1cc2c3c(c1O)CCCN3CCC2)c1ccccc1O	-1.3	-10*	i	-10*	-12	12*	49%*	i	55%*
C=CCN(CC=C)C(=O)CN1C(=O)NC(Cc2c[nH]c3ccccc23)C1=O (centres undefined)	0	i	i	i	0	i	nt	nt	nt
CCCCNC(=O)c1onc(CSc2ccc(C(C)C)cc2)c1C(=O)O	0.2	i	i	i	-13	i	i	i	i
COc1ccccc1C#Cc1ccc2c(=O)c3ccccc3n(C)c2c1	0.46	-9.7*	i	i	-23	i	44%*	i	i
Clc1cccc(OCCN2CCN(CCOc3cccc(Cl)c3)CC2)c1	-0.51	i	i	i	-23	i	i	i	i
CCN(CC)c1ccc(/C=N/N2CCN(Cc3ccc(C)cc3)CC2)c(O)c1	-1.9	i	i	i	-5	i	i	i	i
CCN(CC)CCCNC(=O)c1oc2ccc(S(=O)(=O)N3CC(C)CC(C)C3)cc2c1C (centres undefined)	0.68	i	i	i	-6	i	nt	nt	nt
CCn1nc(C)cc1-c1nnc(SCC(=O)Nc2ccccc2)n1CCCOC	0.2	i	i	i	-9	i	nt	nt	nt
CCOc1ccc2oc(C(=O)Nc3nccs3)c(C)c2c1	nt	nt	nt	i	nt	nt	nt	nt	nt
Cc1cc(OCCn2nc(C(=O)O)c3ccccc3c2=O)ccc1C(C)C	-0.28	i	i	i	-9	i	i	i	i
CN(C)C(=O)CCC(=O)N1CCCC(C(=O)c2ccc(C(F)(F)F)cc2)C1 (centres undefined)	-1.8	i	i	i	-1	i	nt	nt	nt
Fc1cccc(-c2cc3nc4c(c(N5CCC6(CC5)OCCO6)n3n2)CCCC4)c1	0.57	-8.4*	i	i	-1	i	i	i	i
CCn1c(=N)n(CC(O)c2ccccc2)c2ccccc21 (centres undefined)	0.45	i	i	i	-4	i	nt	nt	nt
CC(=O)c1ccc(N2CCN(C(=O)/C=C/c3ccc(S(=O)(=O)N4CCOCC4)cc3)CC2)cc1	0.78	i	i	i	-14	i	nt	nt	nt
O=C(COc1ccccc1F)Nc1cc(S(=O)(=O)N2CCOCC2)ccc1N1CCOCC1	0.25	i	i	i	-14	i	nt	nt	nt
Cc1ccc(C)c(NC(=O)c2ccc3c(c2)N(Cc2ccc(F)cc2)C(=O)CS3=O)c1 (centres undefined)	-0.55	i	i	i	-10	i	nt	nt	nt
CN(C)/C=N/c1nc(-c2ccc3ccccc3c2)cs1	1.2	i	i	i	-7	i	i	i	i
Cc1ccc(S(=O)(=O)NCC(c2ccco2)N2CCc3ccccc3C2)cc1 (centres undefined)	-0.48	i	i	i	-7	i	nt	nt	nt
CCN(C(=O)c1ccc2c(Cl)c3c(nc2c1)CCC3)c1ccc(C)c(C)c1	0.52	i	i	i	-16	i	i	i	i
CCOc1ccc(C2c3cc(OC)c(OC)cc3CC(=O)N2c2ccc(OC)cc2)cc1 (centres undefined)	-0.07	i	i	i	-9	i	nt	nt	nt
Clc1ccc(OCCCN2CCCC2)cc1Cl	-0.14	i	i	i	-13	i	nt	nt	nt
COc1ccccc1N1CCN(C(=O)CSc2nc3ccccc3nc2N2CCC(C)CC2)CC1	-1.1	i	i	i	-15	i	i	i	i
O=C(Nc1ccc(C(F)(F)F)cc1Cl)c1ccc(Cn2cc(Br)cn2)o1	0.07	-12*	i	i	-2	i	37%*	i	46%*
SMILES	Kir21 block	KCNK9 inh	KCNQ1 act	KCNK3 block	hERG rescue	KCNQ1 inh	KCNK9 block conf	Kir2-1 spec	KCNK9 uninduced
CC(C)(C)NC(=O)COc1ccc2oc3c(c2c1)CCCC3	-0.76	i	i	i	-9	i	nt	nt	nt
Cc1cc(C)c(OC2(c3ccccc3)OC(=O)c3ccccc32)c(C)c1 (centres undefined)	1.8	-17*	i	i	-9	i	69%*	i	47%*
CCCCNC(=O)CNC(=S)N(Cc1ccccc1)Cc1cccs1	-2.4	i	i	i	-7	i	nt	nt	nt
O=C(NNC(=S)Nc1ccc(Cl)cc1Cl)c1ccc(N2CCOCC2)c([N+](=O)[O-])c1	0	i	i	i	-10	6*	i	i	i
O=C(NCCc1cccc(Cl)c1)c1ccc(Cl)c([N+](=O)[O-])c1	2.2	i	i	i	-15	i	i	i	i
CC(C)OC(=O)CN1CCN(C2c3ccccc3-c3ccccc32)CC1	-2.1	i	i	i	-6	i	i	i	i
O=C(CCCc1c[nH]c2ccccc12)NCc1ccccc1C(F)(F)F	-0.52	i	i	i	0	i	nt	nt	nt
CCC(=O)N(Cc1ccco1)c1nc(-c2ccc(OC)cc2)cs1	1.7	i	i	i	-8	i	nt	nt	nt
CCN1CCCc2cc(CN(CCN3CCOCC3)C(=S)Nc3cccc(Cl)c3)ccc21	0.08	i	i	i	-13	i	i	i	i
COCCN1C(=O)/C(=C/c2ccc(OCc3ccc(C(=O)O)cc3)c(OC)c2)SC1=Nc1ccccc1	2.5	i	i	i	-33	i	i	i	i
COc1cc(OC)c2c(O)c3c(c(-c4c5c(c(O)c6c(OC)cc(OC)cc46)CO[C@@H](C)[C@H]5O)c2c1)[C@H](O)[C@H](C)OC3	-1.4	i	i	i	-6	i	i	i	i
